Compound activity: PubChem, Sanford-Burnham Center for Chemical Genomics
The list is not random: actives were taken first. Their share in the collection is about 1.5%.
EBI2 block: antagonists of human EBI2 receptor | P32249 | EBI2 beta-arrestin recruitment, luminescence, 7a,25-OHC stimulated | inhibition, % at 5 µM | 360,000 tested, 0.81% active | AID 651636; in the data active means inhibition above about 38%;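 further: enzyme fragment complementation signal reports receptor beta-arrestin coupling in cells; 0% = agonist plus DMSO wells and 100% = wells without agonist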
APJ agonist: activates the human apelin receptor APJ. P35414. CHO-K1 APJ PathHunter beta-arrestin, luminescence; 0% DMSO wells, 100% apelin. activation, % at 20 µM. 330,000 tested, 0.11% active;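 active means activation more than six SD over the plate average, tested at 20 µM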;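 further: 0% = DMSO alone and 100% = apelin-13 at 10 nM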
Target sequence (P35414 whole entry, looked up): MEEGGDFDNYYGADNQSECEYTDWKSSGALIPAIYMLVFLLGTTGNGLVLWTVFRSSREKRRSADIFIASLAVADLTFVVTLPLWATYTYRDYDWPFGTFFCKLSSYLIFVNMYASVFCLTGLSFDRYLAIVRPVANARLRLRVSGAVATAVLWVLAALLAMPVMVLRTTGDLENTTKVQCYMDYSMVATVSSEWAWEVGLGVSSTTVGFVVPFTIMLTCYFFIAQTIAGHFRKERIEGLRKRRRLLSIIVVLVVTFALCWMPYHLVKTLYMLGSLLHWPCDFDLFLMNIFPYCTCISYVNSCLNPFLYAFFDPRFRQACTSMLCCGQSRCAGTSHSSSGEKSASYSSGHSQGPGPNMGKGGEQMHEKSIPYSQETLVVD
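Test system: CHO-K1 APJ beta-arrestin complementation cell line | Compound: Single test compound dose, 20 µM final, 1% DMSO | Incubation: Compound 90 min 25 °C, reagent 1 h | Measured by: beta-gal luminescence | Read-out basis: APJ–arrestin association signal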
APJ antag: APJ receptor antagonism; CHO-K1 APJ beta-arrestin complementation, luminescence; inhibition, % at 20 µM; 330,000 tested, 0.32% active; AID 2521;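 active means inhibition above about 40% at 20 µM, limit read from the data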;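 further: cells challenged with 10 nM apelin-13 agonist together with compound; plate controls were apelin-13 plus DMSO wells for no effect and DMSO wells lacking apelin-13 for full effect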
CXCR6 block: blocks human CXCR6 beta-arrestin recruitment | AID 602244 | O00574 | CHO-K1 PathHunter CXCR6 beta-arrestin, luminescence | 360,000 tested, 0.36% active | inhibition, % at 20 µM; in the data active means inhibition above about 34%, passing the limit was not always enough;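 further: antagonist mode with CXCL16 agonist at 10 nM final; 0% = 10 nM CXCL16 with DMSO and 100% = unstimulated wells without agonist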
Target sequence (O00574 whole entry, looked up): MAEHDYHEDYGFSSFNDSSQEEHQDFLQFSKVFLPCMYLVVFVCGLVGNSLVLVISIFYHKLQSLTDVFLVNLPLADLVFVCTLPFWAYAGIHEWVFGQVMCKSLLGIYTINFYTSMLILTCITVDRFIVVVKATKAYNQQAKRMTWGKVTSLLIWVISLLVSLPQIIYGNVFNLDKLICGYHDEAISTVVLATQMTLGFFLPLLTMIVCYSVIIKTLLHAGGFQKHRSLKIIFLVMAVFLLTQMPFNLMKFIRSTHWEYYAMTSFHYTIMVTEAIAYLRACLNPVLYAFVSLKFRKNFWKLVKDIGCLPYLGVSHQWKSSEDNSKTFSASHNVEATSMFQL
CCR6 antag: blocks CCL20-driven beta-arrestin recruitment at human CCR6. CHO-K1 CCR6 PathHunter beta-arrestin, luminescence, CCL20-stimulated. inhibition, % at 20 µM. 340,000 tested, 0.49% active. AID 493098;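 active means compounds whose inhibition of the agonist-driven luminescence signal at 20 µM reaches about 50%, limit read from the data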;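 further: cells stimulated with CCL20 at 14 nM final; plate controls were DMSO with CCL20 for no effect and DMSO without agonist for full effect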
EBI2 conf: EBI2 (human) antagonism, single concentration confirmation | shares compounds with EBI2 block | EBI2 beta-arrestin luminescence, 7a,25-OHC antagonism | inhibition, % at 5 µM | 2,400 tested, 29% active | AID 651997;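 active means inhibition of at least 50%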
EBI2 ag: activates EBI2, counter-screen for EBI2 antagonists; shares compounds with EBI2 block; EBI2-expressing cells, agonist mode, luminescence, 60 min; 0% vehicle, 100% 7α,25-dihydroxycholesterol control; activation, % at 5 µM; 2,400 tested, under 10 active;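 active means activation of at least 50%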
bGal cs: inhibits E. coli beta-galactosidase, counter-screen for EBI2 antagonists. shares compounds with EBI2 block. purified beta-galactosidase, luminescent Galacton Star, 15 min. inhibition, % at 5 µM. 2,400 tested, 1% active;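 active means replicate-average signal at least 3 plate SD below neutral wells, shown as high inhibition, flagging enzyme-inhibiting false positives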;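 further: 0% = DMSO wells with enzyme and 100% = wells lacking enzyme; higher means stronger loss of beta-gal luminescence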
Numbers without * were called inactive; nt = no result shown.

SMILES | EBI2 block | APJ agonist | APJ antag | CXCR6 block | CCR6 antag | EBI2 conf | EBI2 ag | bGal cs
COC(=O)[C@@]12C[C@@H](CC(=O)NCCCCc3ccccc3)C(=O)N(Cc3ccc4c(c3)OCO4)C1=CCC(C)(C)C2 | 35* | nt | nt | nt | nt | 10 | -1 | -9
Cc1ccc(CNC(=O)C2CCN(S(=O)(=O)c3ccc4c(c3)OCCCO4)CC2)cc1 | 79* | -1 | 6 | 3 | 9 | 67* | 2 | 8
Cc1ccc2c(c1)-c1c(cnn1CC(=O)N(Cc1ccco1)C1CCCCC1)CO2 | 47* | 1 | 12 | 1 | 18 | 29 | 1 | 2
Cc1c(NC(=O)c2cc(CC(C)C)on2)c(=O)n(-c2ccccc2)n1C | -10 | -2 | 5 | 5 | -1 | nt | nt | nt
CCc1nc2ccc(C(=O)NCCOc3ccc(OC)cc3)cn2c1N(C)Cc1ccc(OC)cc1 | 62* | nt | nt | 8 | nt | 40 | -1 | -14
CCN(Cc1ccncc1)C(=O)C1CCC(=O)N(Cc2ccc(Cl)cc2)C1 (stereo unspecified) | 5 | -4 | -16 | -1 | 9 | nt | nt | nt
CC(=O)Nc1ccc(S(=O)(=O)N2CCC(C(N)=O)(N3CCCCC3)CC2)cc1 | 5 | 1 | -12 | -5 | 5 | nt | nt | nt
COc1cc(C(=O)NC(=S)Nc2ccc3c(c2)C(=O)N(C)C3=O)cc(OC)c1OC | 0 | -3 | 11 | 11 | 42 | nt | nt | nt
CC(O)CNCc1ccc(Cl)cc1Cl (stereo unspecified) | 14 | -1 | 4 | 7 | 22 | nt | nt | nt
COc1ccc([C@H]2CC(=O)C=C(c3cccc4c3sc3ccccc34)C2)cc1OC | 59* | -2 | -17 | 1 | 15 | 16 | 0 | -13
O=C(COc1ccccc1C(=O)c1cnn(-c2ccccc2)c1)Nc1ccccc1 | 1 | 2 | 8 | 3 | 13 | nt | nt | nt
Cc1ccc2nc3n(c(=O)c2c1)-c1cc2ccccc2cc1C(=O)NC3Cc1ccccc1 (stereo unspecified) | 54* | nt | nt | 8 | nt | 34 | 0 | -14
CCN(CC)CCSc1nnc2c3ccccc3n(Cc3ccccc3)c2n1 | 54* | 0 | 10 | 16 | 21 | 21 | 1 | 1
Nc1c(S(=O)(=O)c2ccccc2)c2nc3ccccc3nc2n1/N=C/c1cccc(O)c1 | 68* | 1 | -4 | -7 | 1 | 38 | 1 | -9
COc1ccc(Nc2nc(C(F)(F)F)nc(C)c2C#N)cc1 | -15 | -3 | -1 | -3 | -7 | nt | nt | nt
CCc1noc(C)c1C(=O)N1CC(C)SC1=Nc1ccc(Cl)cc1 (stereo unspecified) | 17 | -4 | 15 | 5 | 10 | nt | nt | nt
O=C(c1ccc2ccccc2c1)N1CCN(c2ccc(O)cc2)CC1 | 57* | 0 | -15 | 5 | 8 | 26 | -1 | -11
O=C(COc1ccc(F)cc1)N1CCC(Cc2ccccc2)CC1 | 74* | -5 | 24 | -4 | 3 | 50* | 1 | 10
COc1ccc(OC)c(S(=O)(=O)N2CCN(CC(O)COc3ccc(C#N)cc3)CC2)c1 (stereo unspecified) | 45* | 0 | 7 | -10 | -11 | 6 | 0 | 11
Cc1cccc2c1N(CCOc1ccc(C(C)(C)C)cc1)C(=O)C2=O | 7 | 2 | 12 | 26 | 35 | nt | nt | nt
O=C(CSc1nc2cc([N+](=O)[O-])ccc2n1-c1ccccc1)NCc1ccc2c(c1)OCO2 | 55* | -4 | 15 | -3 | 4 | 24 | -1 | -8
O=C(c1cc2cc(F)ccc2[nH]1)N1CCN(Cc2ccc3c(c2)OCO3)CC1 | 93* | 2 | -64 | -10 | 24 | 79* | 2 | 1
COC(=O)C=CSC(=S)C1CCCC1=N (stereo unspecified) | 7 | nt | nt | -1 | nt | nt | nt | nt
CCOC(=O)C1CCCN(c2c(NCCCN(CC)c3ccccc3)c(=O)c2=O)C1 (stereo unspecified) | 5 | -1 | -13 | -1 | -4 | nt | nt | nt
COc1ccc(C(=O)N2CC(c3ccc(Cl)cc3)CC2=O)cc1 (stereo unspecified) | 13 | -9 | 3 | -1 | 2 | nt | nt | nt
SMILES | EBI2 block | APJ agonist | APJ antag | CXCR6 block | CCR6 antag | EBI2 conf | EBI2 ag | bGal cs
CCC1CCCCN1C(=S)Nc1ccc(OC(F)F)cc1 (stereo unspecified) | 55* | -2 | -4 | -5 | 10 | 0 | 0 | 2
COc1ccc(N/C(N)=N/c2nc(C)cc(C)n2)cc1 | -11 | nt | nt | -7 | nt | nt | nt | nt
Cc1ccc2[nH]c(C(=O)N3CCN(C=O)CC3)cc2c1 | 75* | -2 | -1 | -4 | -9 | 28 | 1 | 10
Cc1ccc(OCC(=O)NNC(=O)CSc2nnc(-c3ccc(C)cc3)n2C)cc1 | 75* | -4 | 3 | -2 | 2 | 40 | -1 | 3
NCCCCC(N)c1cn([C@@H](CCC(=O)O)C(=O)N2CCNCC2)nn1 (stereo partly specified) | -6 | 2 | 1 | 4 | 0 | nt | nt | nt
O=C(/C=C/c1ccc(Br)cc1)NC1CCCCCC1 | 64* | -2 | 12 | -2 | 8 | 61* | -1 | 9
Cc1cccc(C)c1NC(=O)c1csc([C@H]2C[C@H](O)[C@@H](CO)O2)n1 | 6 | nt | nt | 0 | nt | nt | nt | nt
COc1ccc(N2C(=O)CC(Sc3n[nH]c(-c4cccc(C)c4)n3)C2=O)cc1 (stereo unspecified) | 6 | -1 | 4 | -1 | 4 | nt | nt | nt
COC(=O)c1cccc(NC(=O)Nc2ccc(Cl)cc2Cl)c1 | -10 | -4 | -13 | -9 | -6 | nt | nt | nt
O=C1C=C(c2ccc(Cl)c(C(F)(F)F)c2)C[C@@H](c2ccc(F)cc2)C1 | 19 | -3 | 3 | -7 | 16 | nt | nt | nt
CCn1c(SCC(=O)NNC(=O)c2ccc(C)cc2)nnc1-c1ccco1 | 80* | 0 | -6 | 5 | 11 | 50 | -1 | -18
CCCn1c(=O)c(C(=O)Nc2cccc(C)n2)c(O)c2ccccc21 | -4 | 0 | -11 | 3 | -6 | nt | nt | nt
COc1ccc(/C=C/C(=O)N2CCN(S(=O)(=O)c3ccccc3Br)CC2)cc1OC | 74* | 2 | 1 | 3 | 7 | 49 | -2 | -12
COc1cc(C(=O)N2CCN(CC(O)COc3ccccc3)CC2)cc(OC)c1OC (stereo unspecified) | -2 | 2 | -1 | -5 | 3 | nt | nt | nt
Cc1cc(NC(=O)CN2CC(C)OC(C)C2)n(-c2nc3ccccc3s2)n1 (stereo unspecified) | 18 | -1 | 21 | 4 | 8 | nt | nt | nt
COc1ccc(N2CCN(C(=O)c3cc4c(s3)-c3ccccc3OC4)CC2)cc1 | 80* | -3 | 7 | -10 | 13 | 67* | 0 | -8
Cc1ccc(S(=O)(=O)N2CCN(CC(=O)N/N=C/C=C/c3ccccc3)CC2)cc1 | 43* | 0 | -4 | -1 | -5 | 31 | 0 | 9
CC(C)N(C)c1ncnc2c1ncn2[C@H]1CN(Cc2ccc(-c3ccccc3)cc2)C[C@@H](CO)O1 | 57* | nt | nt | -9 | nt | 46 | 0 | -13
